How the values were obtained:
[1] = target: Glutamate receptor ionotropic, AMPA (Rattus norvegicus, UniProt P19490+P19491+P19492+P19493); experiment: Displacement of [3H]-AMPA from Ionotropic glutamate receptor AMPA of rat cortical membranes; assay type: cell membranes, Membrane
Mus musculus [2] = experiment: Compound was tested in vivo (intra peritoneally) in the mouse maximal electroshock convulsion test; assay type: functional
Procedure, shortened: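 CD1 mice (Charles River); tonic convulsions induced by maximal electroshock. Most compounds tested in a single run; test variability estimated at about 12%.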

Glutamate NMDA receptor = experiment: Displacement of [3H]dichlorokynurenate ([3H]-DCKA) from N-methyl-D-aspartate glutamate receptor 1 in rat cortical membranes; assay type: cell membranes, Membrane
Mus musculus [3] = experiment: Compound was tested in vivo (intra peritoneally) with probenecid in the mouse maximal electroshock convulsion test; assay type: functional
Procedure, shortened: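 Maximal electroshock in CD1 mice, scoring tonic convulsions. Animals were pretreated with probenecid 200 mg/kg ip, and the compound was given ip 30 min before shock. ED50 in mg/kg ip.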

Mus musculus [4] = experiment: Compound was tested in vivo (intravenously) activity in the mouse maximal electroshock convulsion test; assay type: functional; conditions: iv
Mus musculus [5] = experiment: Compound was tested in vivo (intraperitoneally) with probenecid in the mouse maximal electroshock convulsion test

Structure (SMILES)	IC50 [1]	IC50 (Glutamate NMDA receptor)	ED50 (Mus musculus [2]; Mus musculus, read-out: ED50)	ED50 (Mus musculus [3])	ED50 (Mus musculus [2])	ED50 (Mus musculus [4])	ED50 (Mus musculus [5])
CCCC1(CC(=O)O)c2ccc(Cl)cc2-c2nc(O)c(O)nc21 (stereo not drawn)	7000 nM	21 nM	1.8 mg/kg	–	–	–	–
CC1(CC(=O)O)c2ccccc2-c2nc(O)c(O)nc21 (stereo not drawn)	4600 nM	21 nM	65 mg/kg	2.7 mg/kg	–	–	–
CC1(CC(=O)O)c2ccc(OC(F)(F)F)cc2-c2nc(O)c(O)nc21 (stereo not drawn)	> 10000 nM	4300 nM	–	–	–	–	–
CC1(CC(=O)O)c2nc(O)c(O)nc2-c2cccc(Cl)c21 (stereo not drawn)	423 nM	79 nM	80 mg/kg	–	–	–	–
CC1(CC(=O)O)c2nc(O)c(O)nc2-c2cc(Cl)cc(Cl)c21 (stereo not drawn)	187 nM	24 nM	> 80 mg/kg	–	–	–	–
CC1(CC(=O)O)c2ccc(F)cc2-c2nc(O)c(O)nc21 (stereo not drawn)	1280 nM	15 nM	> 80 mg/kg	–	–	–	–
O=C(O)C1Nc2cc(Cl)cc(Cl)c2S(=O)(=O)N1Cc1cccc(Br)c1 (stereo not drawn)	> 10000 nM	8.3 nM	–	–	–	–	–
O=c1[nH]c2cc(Cl)c(Cl)c([N+](=O)[O-])c2[nH]c1=O [LICOSTINEL]	766 nM	4 nM	22.5 mg/kg	–	–	–	–

More lines, main results first:

IC50 [1]	IC50 (Glutamate NMDA receptor)	Structure (SMILES)	ED50 (Mus musculus [2]; Mus musculus, read-out: ED50)	ED50 (Mus musculus [3])	ED50 (Mus musculus [2])	ED50 (Mus musculus [4])	ED50 (Mus musculus [5])
1800 nM	140 nM	CC1(CC(=O)O)c2cc(Cl)c(Cl)cc2-c2nc(O)c(O)nc21 (stereo not drawn)	> 80 mg/kg	–	–	–	–
> 10000 nM	2550 nM	CC1(CC(=O)O)c2ccc(Cl)c(Cl)c2-c2nc(O)c(O)nc21 (stereo not drawn)	> 80 mg/kg	–	–	–	–
4500 nM	12 nM	Cc1ccc2c(c1)-c1nc(O)c(O)nc1C2(C)CC(=O)O (stereo not drawn)	23 mg/kg	–	–	–	–
1000 nM	44 nM	CC1(CC(=O)O)c2ccc(Cl)cc2-c2nc(O)c(O)nc21 (single isomer, unassigned; (+))	–	–	>80 mg/kg	–	–
10000 nM	5 nM	CC1(CC(=O)O)c2ccc(Cl)cc2-c2nc(O)c(O)nc21 (single isomer, unassigned; (-))	–	–	4.5 mg/kg	2 mg/kg	–
2100 nM	28 nM	CC1(CC(=O)O)c2ccc(Cl)cc2-c2nc(O)c(O)nc21 (stereo in doubt; 10i)	–	–	6.8 mg/kg	–	1.8 mg/kg
